The target of series [1] is T1, 5-hydroxytryptamine receptor 1A (Homo sapiens, UniProt P08908).
T1 sequence (P08908 whole entry): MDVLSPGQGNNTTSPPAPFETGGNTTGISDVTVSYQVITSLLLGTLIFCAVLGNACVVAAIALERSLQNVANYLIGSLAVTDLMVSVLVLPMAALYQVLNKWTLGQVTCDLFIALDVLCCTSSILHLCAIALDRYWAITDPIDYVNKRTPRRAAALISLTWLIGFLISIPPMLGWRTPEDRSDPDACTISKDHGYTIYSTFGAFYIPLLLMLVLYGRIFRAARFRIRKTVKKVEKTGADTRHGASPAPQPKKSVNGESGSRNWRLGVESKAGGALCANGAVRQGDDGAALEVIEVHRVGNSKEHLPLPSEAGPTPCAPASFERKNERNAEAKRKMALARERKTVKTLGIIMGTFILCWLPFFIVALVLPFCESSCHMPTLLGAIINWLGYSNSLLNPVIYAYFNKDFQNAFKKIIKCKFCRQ
The series can be described thus: Displacement of [3H]8-OH-DPAT from recombinant human 5-HT1A receptor expressed in HEK293 cell membranes after 60 mins by liquid scintillation counting method. Background: Loss of bound radioactivity is the signal in a displacement assay; it reports binding, not function.

Series [2] has as its target 5-hydroxytryptamine receptor 2A (Homo sapiens, UniProt P28223). In words: biochemical. Format: cell-based, HEK293.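 Note: radioligand displacement of [3H]ketanserin binding at human 5-HT2A receptor in membranes from HEK293 cells, 60 min incubation, read by liquid scintillation counting.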
The target in series [3] is 5-hydroxytryptamine receptor 6 (Homo sapiens, UniProt P50406). In words: Displacement of [3H]LSD from recombinant human 5-HT6 receptor expressed in CHO cells cell membranes after 60 mins by liquid scintillation counting method.
5-hydroxytryptamine receptor 6, sequence (P50406 whole entry): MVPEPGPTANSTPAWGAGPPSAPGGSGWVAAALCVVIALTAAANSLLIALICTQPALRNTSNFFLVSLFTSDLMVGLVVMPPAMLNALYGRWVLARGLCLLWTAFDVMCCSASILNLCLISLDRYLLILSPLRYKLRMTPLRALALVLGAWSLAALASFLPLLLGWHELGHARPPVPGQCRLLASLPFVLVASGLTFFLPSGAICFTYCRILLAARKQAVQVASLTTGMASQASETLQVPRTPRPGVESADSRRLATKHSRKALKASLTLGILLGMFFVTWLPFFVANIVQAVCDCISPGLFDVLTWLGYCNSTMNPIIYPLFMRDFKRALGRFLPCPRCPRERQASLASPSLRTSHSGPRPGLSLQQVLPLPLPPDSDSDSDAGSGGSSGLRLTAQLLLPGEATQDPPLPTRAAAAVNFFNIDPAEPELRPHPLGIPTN
Series [4] deals with 5-hydroxytryptamine receptor 7 (Homo sapiens, UniProt P34969). The series can be described thus: biochemical. It counts as cell-based, CHO.
5-hydroxytryptamine receptor 7, sequence (P34969 whole entry): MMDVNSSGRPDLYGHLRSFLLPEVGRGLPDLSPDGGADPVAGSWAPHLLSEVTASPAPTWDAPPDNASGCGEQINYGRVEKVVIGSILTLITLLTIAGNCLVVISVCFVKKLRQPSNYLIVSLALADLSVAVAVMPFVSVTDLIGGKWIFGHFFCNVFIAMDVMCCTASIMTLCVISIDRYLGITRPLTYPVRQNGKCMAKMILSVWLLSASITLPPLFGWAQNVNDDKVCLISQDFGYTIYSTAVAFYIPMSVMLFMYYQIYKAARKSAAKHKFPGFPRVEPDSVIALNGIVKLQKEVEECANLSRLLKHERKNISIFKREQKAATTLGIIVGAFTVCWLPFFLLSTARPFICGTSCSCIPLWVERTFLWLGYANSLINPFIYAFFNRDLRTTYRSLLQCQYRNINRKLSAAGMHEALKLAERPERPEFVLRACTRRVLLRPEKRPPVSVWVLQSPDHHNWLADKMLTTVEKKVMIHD
Series [5] addresses T2, Alpha-1A adrenergic receptor (Homo sapiens, UniProt P35348).
T2 sequence (P35348 whole entry): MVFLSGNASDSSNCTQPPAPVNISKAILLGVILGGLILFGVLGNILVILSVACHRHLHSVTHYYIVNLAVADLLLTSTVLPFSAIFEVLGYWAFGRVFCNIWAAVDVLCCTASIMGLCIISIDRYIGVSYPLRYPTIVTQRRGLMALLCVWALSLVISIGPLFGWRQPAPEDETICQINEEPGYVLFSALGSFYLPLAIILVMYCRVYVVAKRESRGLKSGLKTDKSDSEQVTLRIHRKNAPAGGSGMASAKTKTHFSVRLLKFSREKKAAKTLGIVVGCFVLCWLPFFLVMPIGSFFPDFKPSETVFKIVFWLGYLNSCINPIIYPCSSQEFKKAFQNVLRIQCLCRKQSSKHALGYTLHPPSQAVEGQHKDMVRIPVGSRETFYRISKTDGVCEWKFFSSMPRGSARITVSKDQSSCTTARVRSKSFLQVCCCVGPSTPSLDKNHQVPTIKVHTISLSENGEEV
In words: Displacement of [3H]prazosin from recombinant human alpha1 adrenoceptor expressed in CHO cell membranes after 30 mins by liquid scintillation counting method.

Series [6] deals with T3, 5-hydroxytryptamine receptor 1A (Homo sapiens) (UniProt P08908).
T3 sequence (whole entry): T1 sequence (P08908 whole entry)
The series can be described thus: Agonist activity at human 5-HT1A receptor expressed in CHO-K1 cells co-expressing Galpha16 assessed as increase in calcium mobilization measured for 30 secs by aequorin-derived luminescence assay relative to serotonin. Format: functional, cell-based.

Series [7] has as its target T3, 5-hydroxytryptamine receptor 1A (Homo sapiens). The series can be described thus: Antagonist activity at human 5-HT1A receptor expressed in CHO-K1 cells co-expressing Galpha16 assessed as decrease in serotonin-induced calcium mobilization preincubated for 25 mins followed by serotonin challenge measured for 30 secs by aequorin-derived luminescence assay relative to control. It counts as functional, cell-based.

For series [8] the target is unchanged. The series can be described thus: (§1) Antagonist activity at human 5-HT1A receptor expressed in CHO-K1 cells co-expressing Galpha16 assessed as decrease in serotonin calcium mobilization preincubated for 25 mins followed by serotonin challenge measured for 30 secs by aequorin-derived luminescence assay. It counts as functional, cell-based. (In general: Calcium assays in cells follow changes in intracellular calcium, usually with a dye or a luminescent sensor.)

Series [9] addresses T1, 5-hydroxytryptamine receptor 1A. Described as §1. Format: functional, cell-based.
The subject of series [10] is Mus musculus. In words: Antidepressant-like activity in Albino Swiss CD-1 mouse assessed as immobility time at 5 mg/kg, ip administered 30 mins prior to test measured for last 4 mins of 6 mins observation by forced swim test (reference value: 153.9 to 201.9 secs). Format: functional.
Series [11] relates to Mus musculus. In words: Antidepressant-like activity in Albino Swiss CD-1 mouse assessed as immobility time at 10 mg/kg, ip administered 30 mins prior to test measured for last 4 mins of 6 mins observation by forced swim test (reference value: 153.9 to 201.9 secs). Format: functional.
Series [12] deals with Mus musculus. The series can be described thus: Antidepressant-like activity in Albino Swiss CD-1 mouse assessed as immobility time at 20 mg/kg, ip administered 30 mins prior to test measured for last 4 mins of 6 mins observation by forced swim test (reference value: 153.9 to 201.9 secs). Format: functional.
The test system of series [13] is Mus musculus. In words: Toxicity in Albino Swiss CD-1 mouse assessed as effect on locomotory activity at 5 to 10 mg/kg, ip administered for 30 mins prior to test measured for 1 min. Format: organism-based. The note with it: in vivo. In short, it runs like this: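 Mice dosed i.p. 30 min before test; vehicle groups received 0.9% NaCl. Spontaneous locomotion scored as number of crossings during a 1-min session. Each dose compared with its own vehicle group by Student t-test; mean ± SEM, n = 8–10 mice per group.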

In series [14] the test system is Mus musculus. In words: Anticonvulsant activity in Albino Swiss CD-1 mouse assessed as protection against 50 Hz current-induced seizure at 30 mg/kg, ip. Format: functional, organism-based.
Series [15] has as its system Mus musculus. The series can be described thus: Toxicity in Albino Swiss CD-1 mouse assessed as death at 100 mg/kg, ip. Format: organism-based. The note with it: in vivo. Summed up: (§2)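 Deaths counted in mice during maximal electroshock (MES) seizure testing after i.p. dosing, 6 mice per dose (3 or 1 at some top doses); recorded as number dead/number tested alongside protection and rotarod motor impairment (10 rpm); untreated control group included.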

Series [16] deals with Mus musculus. In words: Toxicity in Albino Swiss CD-1 mouse assessed as death at 15 to 30 mg/kg, ip. Format: organism-based. The note with it: in vivo. In short, it runs like this:
as §2

Series [17] concerns Mus musculus. The series can be described thus: Neurotoxicity in Albino Swiss CD-1 mouse assessed as motor impairment at 30 mg/kg, ip treated 30 mins prior to test by rotarod test. Format: toxicity, organism-based. The conditions noted are these: in vivo, 0.5 h.
The test system of series [18] is Mus musculus. In words: Anticonvulsant activity in ip dosed Albino Swiss CD-1 mouse assessed as dose required to protect against 50 Hz current-induced seizure. Format: functional. The note with it: Swiss CD-1, ip.
The nature of series [19]: Neurotoxicity in ip dosed Albino Swiss CD-1 mouse assessed as minimum dose required to induce motor impairment treated 30 mins prior to test by rotarod test. It counts as toxicity, organism-based. The note with it: in vivo. (In general: The rotarod test checks motor coordination on a turning rod.)
Series [20] can be described thus: Protection index, ratio of TD50 for motor impairment in ip dosed Swiss albino CD-1 mouse to ED50 for protection against 50 Hz current-induced seizures in ip dosed Swiss albino CD-1 mouse. The note with it: in vivo, read-out: Ratio TD50/ED50. It counts as toxicity, organism-based, Swiss CD-1.
Another series deals with D(2) dopamine receptor (Homo sapiens, UniProt P14416). The series can be described thus: Displacement of [3H]methylspiperonee from recombinant human D2 receptor expressed in HEK293 cell membranes at 10^-5 M after 60 mins by liquid scintillation counting method.
D(2) dopamine receptor, sequence (P14416 whole entry): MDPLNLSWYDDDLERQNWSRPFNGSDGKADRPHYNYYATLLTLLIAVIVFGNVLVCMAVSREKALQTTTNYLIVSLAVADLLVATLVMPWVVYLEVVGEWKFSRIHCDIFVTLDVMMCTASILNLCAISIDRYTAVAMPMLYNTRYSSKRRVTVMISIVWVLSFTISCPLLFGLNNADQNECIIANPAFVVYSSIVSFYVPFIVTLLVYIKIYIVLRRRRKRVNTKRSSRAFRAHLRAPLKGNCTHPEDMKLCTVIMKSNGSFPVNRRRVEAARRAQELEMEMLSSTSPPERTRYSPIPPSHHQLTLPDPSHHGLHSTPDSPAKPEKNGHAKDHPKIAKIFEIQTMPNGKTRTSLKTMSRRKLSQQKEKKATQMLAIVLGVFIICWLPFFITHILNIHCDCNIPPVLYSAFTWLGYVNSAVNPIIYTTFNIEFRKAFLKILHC

Active and inactive are the calls of the source. No cut-off for these calls is given here.

In general, Ki refers to a measure of affinity in units of concentration, obtained from inhibition or displacement. The Emax is the greatest response seen or fitted, relative to the assay's reference. The Kb is the equilibrium dissociation constant of an antagonist, usually derived from a functional assay. By IC50 is commonly meant the midpoint of a concentration-inhibition curve. What is called ED50 is the midpoint of the dose-response relation. What is called TD50 is the dose at which the toxic effect under study appears in half of the subjects.

5-hydroxytryptamine receptor 2A, sequence (P28223 whole entry): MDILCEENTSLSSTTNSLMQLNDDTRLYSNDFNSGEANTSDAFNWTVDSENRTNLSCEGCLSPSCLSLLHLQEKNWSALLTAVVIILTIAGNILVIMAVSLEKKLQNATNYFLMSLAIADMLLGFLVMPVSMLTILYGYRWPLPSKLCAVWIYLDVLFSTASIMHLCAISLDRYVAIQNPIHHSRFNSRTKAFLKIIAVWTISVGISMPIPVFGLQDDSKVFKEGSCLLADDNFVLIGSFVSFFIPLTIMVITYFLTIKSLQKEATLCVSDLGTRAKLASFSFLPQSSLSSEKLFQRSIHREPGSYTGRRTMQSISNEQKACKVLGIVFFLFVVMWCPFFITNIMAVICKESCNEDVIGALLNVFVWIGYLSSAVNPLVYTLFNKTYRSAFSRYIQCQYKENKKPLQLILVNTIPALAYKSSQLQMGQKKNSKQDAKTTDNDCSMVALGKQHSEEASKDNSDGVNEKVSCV

As for `Cc1cc(C)c(OCCOCCN2CCN(CCc3ccccc3)CC2)c(C)c1.Cl.Cl`, the Ki stood at 552 nM in series [1]; 2810 nM in [2]; 2150 nM in series [3]; 1050 nM in series [4]; 772 nM in series [5]. Further, the figures for the maximal effect (Emax) in [6] and in [7] were 10% and 45%, respectively. In addition, the antagonist equilibrium constant (Kb) in series [8] was determined as 291 nM. Also, in [9], the IC50 was 1180 nM. Also, the values for the Time in the series on Mus musculus [10], with Mus musculus [11] and in the series with Mus musculus [12] were 170.5 s, 173.8 s and 178.4 s, respectively. Moreover, the Activity entry is “Non-Toxic” in the series with Mus musculus [13], “Toxic” in the series on Mus musculus [15], “Non-Toxic” in the series on Mus musculus [16] and “Non-Toxic” in the series on Mus musculus [17]. Besides, in the series with Mus musculus [14], the outcome was Active. The ED50 in the series with Mus musculus [18] was 18 mg/kg. For the same compound, in series [19], the TD50 at 0.5 h was determined as 53.3 mg/kg. Besides, in [20], the selectivity ratio is 2.96. Further, the inhibition entry at D(2) dopamine receptor was “inactive”.
